pEC50, pIC50: −log10 of the molar value. The source made the active and inactive calls. The rule behind the calls is not given here.
What was measured:
[1] = system: Mast/stem cell growth factor receptor Kit (Homo sapiens), P10721 [T670I]; assay: Inhibition of […] cKIT T670I mutant in human GIST-5R cells assessed as cell growth inhibition after 72 hrs by cell titer-glo assay; assay type: cell-based
[2] = MRT (0 to infinity) in Sprague-Dawley rat at 1 mg/kg, iv measured up to 8 hrs post dosing; assay type: ADME, organism-based; details: in vivo
How it was run: (§1)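 Male Sprague-Dawley rats, 8 weeks old, fasted overnight, dosed at 1 mg/kg iv from a 1 mg/mL stock in 5% DMSO/40% PEG400/55% saline. About 0.2 mL jugular blood taken into heparin at 1 min to 8 h. Plasma held at -80 °C until analysis. n = 3, mean reported.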

BaF3 = assay: Induction of apoptosis in mouse BA/F3 cells harboring TEL-fused cKIT T670I mutant allografted in nu/nu mouse at 25 to 100 mg/kg, ip administered daily for 10 days by TUNEL staining based microscopic analysis; assay type: functional, organism-based
How it was run: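 Tumour sections from the daily-IP, 10-day BaF3-TEL-cKIT-T670I xenograft study were deparaffinised and digested with proteinase K for 15 min at RT. Peroxidase blocked in 3% H2O2/methanol. TdT reaction 1 h at 37 °C, converter-POD 30 min at 37 °C, DAB ~8 min, haematoxylin counterstain.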

[3] = target: Macrophage colony-stimulating factor 1 receptor (Homo sapiens) (UniProt P07333); assay: Inhibition of TEL-fused partial length human CSF1R expressed in mouse BA/F3 cells after 72 hrs by cell titer-glo assay; assay type: cell-based
How it was run: (§2)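 Cells seeded at 3000 per well and exposed to serial compound dilutions for 72 h. Viability read by CellTiter-Glo luminescence and normalised to DMSO controls; mean of three independent measurements. BaF3 lines kept IL-3-free in RPMI 1640/10% FBS after retroviral transduction and puromycin selection. GIST lines grown in DMEM/10% FBS.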

[4] = target: Cyclin-dependent kinase-like 2 (Homo sapiens) (UniProt Q92772); assay: Inhibition of partial length human CDKL2 expressed in bacterial expression system assessed as activity remaining at 1 uM by kinome scan assay
[5] = system: Mast/stem cell growth factor receptor Kit (Homo sapiens), P10721 [V654A]; assay: Inhibition of TEL-fused cKIT V654A mutant (unknown origin) expressed in mouse BA/F3 cells assessed as cell growth inhibition after 72 hrs by cell titer-glo assay; assay type: cell-based; how it was run: as §2
[6] = target: T1, Mast/stem cell growth factor receptor Kit (Homo sapiens, UniProt P10721); assay: Ratio of sunitinib IC50 to compound IC50 for TEL-fused cKIT (unknown origin) expressed in mouse BA/F3 cells; assay type: cell-based
[7] = Cmax in Sprague-Dawley rat at 1 mg/kg, iv measured up to 8 hrs post dosing; assay type: ADME, organism-based; design: dose 1 mg/kg, route intravenous; details: in vivo
How it was run: (§3)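 Male Sprague-Dawley rats, 8 weeks old, fasted overnight; iv dosing from a 1 mg/mL solution in 5% DMSO/40% PEG400/55% saline. Jugular-vein blood (~0.2 mL, heparinised) taken at 1, 5, 15, 30 min and 1, 2, 4, 6, 8 h; plasma held at -80 °C until analysis; n=3.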

[8] = target: T2, Mast/stem cell growth factor receptor Kit (Homo sapiens, UniProt P10721, T670I); assay: Inhibition of His-tagged cKIT T670I mutant (544 to 935 residues) (unknown origin) expressed in Sf9 cells using Poly(4:1 Glu, Tyr) peptide as substrate after 1 hr by ADP-glo kinase assay
[9] = Tmax in Sprague-Dawley rat at 1 mg/kg, iv measured up to 8 hrs post dosing; assay type: ADME, organism-based; details: in vivo; how it was run: as §1
[10] = target: Vascular endothelial growth factor receptor 3 (Homo sapiens) (UniProt P35916); assay: Inhibition of partial length human FLT4 expressed in bacterial expression system assessed as activity remaining at 1 uM by kinome scan assay
[11] = target: T1, Mast/stem cell growth factor receptor Kit; assay: Inhibition of partial length human cKIT expressed in bacterial expression system assessed as activity remaining at 1 uM by kinome scan assay
[12] = target: T1, Mast/stem cell growth factor receptor Kit; assay: Inhibition of His-tagged cKIT (unknown origin) expressed in Sf9 cells using Poly(4:1 Glu, Tyr) peptide as substrate after 1 hr by ADP-glo kinase assay
[13] = target: T1, Mast/stem cell growth factor receptor Kit; assay: Inhibition of wild type cKIT in human GIST-T1 cells assessed as downregulation of ERK phosphorylation at T202//204 after 1 hr by Western blot analysis; assay type: cell-based
How it was run: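 GIST-T1 cells in DMEM with 10% FBS were exposed to serially diluted compound for 1 h, then lysed. Lysates were analysed by western blot with phospho-specific antibodies against AKT (Ser473), ERK1/2 (Thr202/Tyr204) and S6 ribosomal protein (Ser235/236), each alongside its total protein.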

[14] = system: Mast/stem cell growth factor receptor Kit (Homo sapiens), P10721 [D816V]; assay: Inhibition of TEL-fused cKIT D816V mutant (unknown origin) expressed in mouse BA/F3 cells assessed as cell growth inhibition after 72 hrs by cell titer-glo assay; assay type: cell-based; how it was run: as §2
[15] = target: Vascular endothelial growth factor receptor 3 (Homo sapiens) (UniProt P35916); assay: Inhibition of TEL-fused partial length human FLT4 expressed in mouse BA/F3 cells after 72 hrs by cell titer-glo assay; assay type: cell-based; how it was run: as §2
[16] = target: T2, Mast/stem cell growth factor receptor Kit; assay: Inhibition of cKIT T670I mutant autophosphorylation at Y719 in human GIST-5R cells at 0.1 to 3 uM after 1 hr by Western blot analysis; assay type: cell-based
How it was run: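 GIST-T1 or GIST-5R cells in DMEM with 10% FBS were treated with serially diluted compound for 1 h. Cells were then lysed and analysed by western blotting.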

GISTT1 = assay: Induction of apoptosis in human GISTT1 cells assessed as increase in cleaved PARP levels after 24 hrs by Western blot analysis; assay type: functional, cell-based
How it was run: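 GIST-T1 or GIST-5R cells in DMEM with 10% FBS were exposed to serially diluted compound for 24 h. Apoptosis was assessed by western blot with PARP and GAPDH antibodies.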

[17] = Toxicity in nu/nu mouse xenografted with TEL-fused cKIT T670I mutant expressed in mouse BA/F3 cells assessed as body weight reduction at 25 to 100 mg/kg/day, ip after 10 days; assay type: organism-based; details: in vivo, 240 h
How it was run: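 Female nu/nu mice, 5 weeks old on purchase, injected subcutaneously in the right flank with 1×10^6 BaF3-TEL-cKIT-T670I cells in PBS/Matrigel 1:1. At 200–400 mm³ tumours, mice were randomized to 7 per group. They then got 25, 50 or 100 mg/kg/day ip or vehicle (0.5% methylcellulose/0.4% Tween80 in water) for 10 days. Body weight was recorded daily relative to initial weight.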

[18] = target: T1, Mast/stem cell growth factor receptor Kit; assay: Inhibition of wild type cKIT in human GIST-T1 cells assessed as cell growth inhibition after 72 hrs by cell titer-glo assay; assay type: cell-based
How it was run: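 GIST-T1 cells (cKIT wt) grown in DMEM with 10% FBS and 1% penicillin/streptomycin at 37 °C, 5% CO2. Viability read by CellTiter-Glo luminescence and normalized to DMSO controls. GI50 taken from the mean of three independent measurements.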

[19] = target: Receptor-type tyrosine-protein kinase FLT3 (Homo sapiens) (UniProt P36888); assay: Inhibition of TEL-fused partial length human FLT3 expressed in mouse BA/F3 cells after 72 hrs by cell titer-glo assay; assay type: cell-based; how it was run: as §2
[20] = AUC (0 to infinity) in Sprague-Dawley rat at 1 mg/kg, iv measured up to 8 hrs post dosing; assay type: ADME, organism-based; design: dose 1 mg/kg, route intravenous, time infinity; details: in vivo; how it was run: as §3
[21] = target: Receptor-type tyrosine-protein kinase FLT3 (Homo sapiens) (UniProt P36888); assay: Inhibition of partial length human FLT3 expressed in bacterial expression system assessed as activity remaining at 1 uM by kinome scan assay

T1 sequence (P10721 whole entry, the tested form may be a part): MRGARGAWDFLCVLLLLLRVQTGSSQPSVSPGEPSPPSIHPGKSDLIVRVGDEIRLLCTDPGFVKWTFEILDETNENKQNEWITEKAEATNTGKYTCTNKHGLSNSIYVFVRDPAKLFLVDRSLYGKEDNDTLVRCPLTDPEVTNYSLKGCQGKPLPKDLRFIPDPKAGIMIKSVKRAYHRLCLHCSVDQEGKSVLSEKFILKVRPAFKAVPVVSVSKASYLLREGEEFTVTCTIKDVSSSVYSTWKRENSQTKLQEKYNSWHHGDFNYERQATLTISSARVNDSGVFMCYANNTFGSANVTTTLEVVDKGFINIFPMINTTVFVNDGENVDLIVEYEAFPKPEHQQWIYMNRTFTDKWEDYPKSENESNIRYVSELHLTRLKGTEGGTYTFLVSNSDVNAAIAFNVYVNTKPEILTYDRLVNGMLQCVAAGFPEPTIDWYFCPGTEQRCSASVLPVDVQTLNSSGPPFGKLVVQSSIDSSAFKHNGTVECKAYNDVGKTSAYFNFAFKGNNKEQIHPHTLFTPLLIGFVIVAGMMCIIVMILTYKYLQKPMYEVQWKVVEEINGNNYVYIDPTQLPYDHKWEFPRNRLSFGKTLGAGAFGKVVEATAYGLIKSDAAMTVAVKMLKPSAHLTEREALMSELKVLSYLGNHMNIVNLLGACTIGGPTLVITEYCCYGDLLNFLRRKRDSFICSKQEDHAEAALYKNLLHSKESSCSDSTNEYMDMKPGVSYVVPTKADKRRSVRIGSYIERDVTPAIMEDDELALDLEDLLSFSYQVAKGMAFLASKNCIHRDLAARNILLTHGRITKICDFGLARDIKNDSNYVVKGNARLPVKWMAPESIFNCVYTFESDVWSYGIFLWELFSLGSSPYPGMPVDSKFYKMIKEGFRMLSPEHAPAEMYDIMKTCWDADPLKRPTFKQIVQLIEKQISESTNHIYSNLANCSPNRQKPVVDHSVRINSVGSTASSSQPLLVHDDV
T2 sequence (P10721 26-976 T670I limits assumed): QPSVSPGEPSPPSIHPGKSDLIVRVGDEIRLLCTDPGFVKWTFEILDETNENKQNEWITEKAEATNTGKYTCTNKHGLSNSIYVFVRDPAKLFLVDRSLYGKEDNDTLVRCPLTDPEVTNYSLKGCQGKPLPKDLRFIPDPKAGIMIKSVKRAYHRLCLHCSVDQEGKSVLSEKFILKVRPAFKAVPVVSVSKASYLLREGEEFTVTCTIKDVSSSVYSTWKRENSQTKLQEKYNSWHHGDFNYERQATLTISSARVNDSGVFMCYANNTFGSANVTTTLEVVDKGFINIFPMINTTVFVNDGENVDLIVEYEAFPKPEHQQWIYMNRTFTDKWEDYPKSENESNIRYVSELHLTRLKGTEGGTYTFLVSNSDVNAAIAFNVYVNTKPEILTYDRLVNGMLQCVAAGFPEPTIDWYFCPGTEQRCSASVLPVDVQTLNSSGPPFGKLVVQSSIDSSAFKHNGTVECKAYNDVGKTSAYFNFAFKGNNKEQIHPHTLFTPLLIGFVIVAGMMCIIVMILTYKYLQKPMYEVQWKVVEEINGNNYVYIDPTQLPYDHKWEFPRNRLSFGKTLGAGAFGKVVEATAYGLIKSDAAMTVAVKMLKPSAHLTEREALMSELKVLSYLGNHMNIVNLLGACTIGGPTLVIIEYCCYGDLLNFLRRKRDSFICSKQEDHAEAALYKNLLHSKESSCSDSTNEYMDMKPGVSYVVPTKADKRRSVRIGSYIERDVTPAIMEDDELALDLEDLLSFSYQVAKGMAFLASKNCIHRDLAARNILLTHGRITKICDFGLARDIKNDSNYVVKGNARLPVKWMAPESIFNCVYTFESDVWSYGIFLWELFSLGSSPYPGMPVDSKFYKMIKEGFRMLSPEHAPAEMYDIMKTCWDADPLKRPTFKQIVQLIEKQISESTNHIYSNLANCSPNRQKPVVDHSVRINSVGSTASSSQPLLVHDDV
Chain of Receptor-type tyrosine-protein kinase FLT3 (Homo sapiens) (P36888 whole entry, the tested form may be a part): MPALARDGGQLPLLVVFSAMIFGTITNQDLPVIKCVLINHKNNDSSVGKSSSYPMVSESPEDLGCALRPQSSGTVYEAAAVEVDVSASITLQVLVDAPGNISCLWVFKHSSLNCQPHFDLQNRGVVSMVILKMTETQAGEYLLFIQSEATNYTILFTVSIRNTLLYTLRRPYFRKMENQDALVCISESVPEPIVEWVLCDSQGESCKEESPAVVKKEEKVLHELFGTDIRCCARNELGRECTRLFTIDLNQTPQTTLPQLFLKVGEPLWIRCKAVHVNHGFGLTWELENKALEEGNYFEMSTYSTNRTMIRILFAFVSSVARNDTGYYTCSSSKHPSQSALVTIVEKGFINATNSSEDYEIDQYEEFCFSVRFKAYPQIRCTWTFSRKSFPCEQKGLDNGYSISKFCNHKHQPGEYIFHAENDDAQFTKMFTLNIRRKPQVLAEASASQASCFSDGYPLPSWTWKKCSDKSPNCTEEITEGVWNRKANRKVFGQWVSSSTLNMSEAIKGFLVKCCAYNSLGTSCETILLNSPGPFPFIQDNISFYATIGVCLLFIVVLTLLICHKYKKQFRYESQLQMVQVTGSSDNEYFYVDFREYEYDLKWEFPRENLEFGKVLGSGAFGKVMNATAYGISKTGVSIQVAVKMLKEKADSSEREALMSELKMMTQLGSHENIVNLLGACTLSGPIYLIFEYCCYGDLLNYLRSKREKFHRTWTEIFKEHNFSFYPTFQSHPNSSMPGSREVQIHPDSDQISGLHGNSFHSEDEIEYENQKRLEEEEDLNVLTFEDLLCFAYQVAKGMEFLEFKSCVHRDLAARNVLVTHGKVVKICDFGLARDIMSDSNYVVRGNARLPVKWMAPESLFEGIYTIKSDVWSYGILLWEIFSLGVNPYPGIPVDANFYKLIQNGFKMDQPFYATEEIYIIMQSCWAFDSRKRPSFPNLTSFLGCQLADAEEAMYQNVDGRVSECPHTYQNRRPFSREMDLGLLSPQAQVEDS
Chain of Vascular endothelial growth factor receptor 3 (Homo sapiens) (P35916 whole entry, the tested form may be a part): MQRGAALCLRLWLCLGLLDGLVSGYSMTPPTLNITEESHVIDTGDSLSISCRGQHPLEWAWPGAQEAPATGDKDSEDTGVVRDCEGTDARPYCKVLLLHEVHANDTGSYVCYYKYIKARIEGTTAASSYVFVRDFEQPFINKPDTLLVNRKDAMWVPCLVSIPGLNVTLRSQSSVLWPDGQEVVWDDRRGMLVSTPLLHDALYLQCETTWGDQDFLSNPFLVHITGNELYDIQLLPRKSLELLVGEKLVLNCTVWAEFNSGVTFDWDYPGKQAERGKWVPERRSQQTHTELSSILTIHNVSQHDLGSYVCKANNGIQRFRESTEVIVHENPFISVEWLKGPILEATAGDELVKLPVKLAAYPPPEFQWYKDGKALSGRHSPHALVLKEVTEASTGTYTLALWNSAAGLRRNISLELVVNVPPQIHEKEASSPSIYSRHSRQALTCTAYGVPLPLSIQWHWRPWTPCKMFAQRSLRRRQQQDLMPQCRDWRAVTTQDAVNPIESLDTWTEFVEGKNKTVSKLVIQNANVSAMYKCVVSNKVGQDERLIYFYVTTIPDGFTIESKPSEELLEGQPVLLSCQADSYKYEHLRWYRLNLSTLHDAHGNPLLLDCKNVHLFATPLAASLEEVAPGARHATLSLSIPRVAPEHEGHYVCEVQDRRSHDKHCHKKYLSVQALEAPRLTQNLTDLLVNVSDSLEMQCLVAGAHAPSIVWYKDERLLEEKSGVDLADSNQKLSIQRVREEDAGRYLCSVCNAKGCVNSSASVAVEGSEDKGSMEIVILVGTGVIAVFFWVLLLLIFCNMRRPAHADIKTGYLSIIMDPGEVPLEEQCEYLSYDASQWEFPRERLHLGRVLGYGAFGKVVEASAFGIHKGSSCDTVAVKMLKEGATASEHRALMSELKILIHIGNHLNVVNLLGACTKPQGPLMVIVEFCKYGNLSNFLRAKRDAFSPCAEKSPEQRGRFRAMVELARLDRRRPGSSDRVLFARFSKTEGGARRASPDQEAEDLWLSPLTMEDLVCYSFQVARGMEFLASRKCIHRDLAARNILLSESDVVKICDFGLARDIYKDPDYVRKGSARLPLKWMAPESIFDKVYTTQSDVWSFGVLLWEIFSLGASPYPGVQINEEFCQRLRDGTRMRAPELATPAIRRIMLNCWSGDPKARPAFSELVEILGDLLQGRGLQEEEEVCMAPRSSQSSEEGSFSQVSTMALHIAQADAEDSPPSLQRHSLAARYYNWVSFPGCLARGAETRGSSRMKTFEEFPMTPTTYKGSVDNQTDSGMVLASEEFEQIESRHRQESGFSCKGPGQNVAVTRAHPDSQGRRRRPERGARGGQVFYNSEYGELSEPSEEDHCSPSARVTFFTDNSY
Chain of Cyclin-dependent kinase-like 2 (Homo sapiens) (Q92772 whole entry, the tested form may be a part): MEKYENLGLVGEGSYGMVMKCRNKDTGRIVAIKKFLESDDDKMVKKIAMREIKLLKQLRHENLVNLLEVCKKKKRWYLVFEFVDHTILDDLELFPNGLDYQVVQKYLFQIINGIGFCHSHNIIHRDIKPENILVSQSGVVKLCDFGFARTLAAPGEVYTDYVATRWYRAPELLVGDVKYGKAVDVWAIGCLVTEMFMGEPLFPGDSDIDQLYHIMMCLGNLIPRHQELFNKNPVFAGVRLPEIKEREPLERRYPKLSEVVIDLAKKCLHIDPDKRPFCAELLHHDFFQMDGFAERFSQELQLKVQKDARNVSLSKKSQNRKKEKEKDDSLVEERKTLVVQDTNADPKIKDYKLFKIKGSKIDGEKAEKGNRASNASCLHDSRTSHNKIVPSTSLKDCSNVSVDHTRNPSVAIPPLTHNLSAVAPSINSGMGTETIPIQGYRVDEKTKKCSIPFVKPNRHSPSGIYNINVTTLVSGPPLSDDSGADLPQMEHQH

In the case of `CCC(=O)NCC1CCN(c2ccc(NC(=O)Nc3cccc(Oc4ccnc5cc(OC)c(OC)cc45)c3)cc2C(F)(F)F)CC1`, the GI50 [1] was 26 nM, the MRT inf [2] was 46.8 min and the Activity (BaF3) was “Active”. The GI50 [3] was 110 nM, the Activity [4] was 0% and the GI50 [5] was 320 nM. For the same molecule, the Ratio IC50 [6] was 2, the Cmax [7] was 2560 ng/mL and the pIC50 [8] was 7.00. The Tmax [9] was 1.02 min, the Activity [10] was 0% and the Activity [11] was under 1%. For the same molecule, the pIC50 [12] was 7.48, the pEC50 [13] was over 7.00 and the GI50 [14] was 670 nM. The GI50 [15] was 240 nM, the pEC50 [16] was over 7.00 and the Activity (GISTT1) was “Dose-dependent effect”. The Activity [17] was “Non-Toxic”, the GI50 [18] was 4 nM and the GI50 [19] was 99 nM. For the same molecule, the AUC [20] was 385 ng·h/mL and the Activity [21] was 0.85%.

Reference: ChEMBL document CHEMBL4428071 (J Med Chem, 2016)
